Bioassay records: PubChem, several laboratories
Compounds with a hit are over-represented: about 2.3% of the library has one in this group of screens.
Rtt109 Vps75 – C. albicans Rtt109 histone acetyltransferase inhibition. 330,000 compounds, 0.16% hits. Q5AAJ8. AID 540336. purified Rtt109/Vps75, ThioGlo CoA-SH fluorescence, 4 h. inhibition, % at 34.9 µM;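 active means inhibition of at least 50% in every replicate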
Target sequence (Q5AAJ8 whole entry, looked up): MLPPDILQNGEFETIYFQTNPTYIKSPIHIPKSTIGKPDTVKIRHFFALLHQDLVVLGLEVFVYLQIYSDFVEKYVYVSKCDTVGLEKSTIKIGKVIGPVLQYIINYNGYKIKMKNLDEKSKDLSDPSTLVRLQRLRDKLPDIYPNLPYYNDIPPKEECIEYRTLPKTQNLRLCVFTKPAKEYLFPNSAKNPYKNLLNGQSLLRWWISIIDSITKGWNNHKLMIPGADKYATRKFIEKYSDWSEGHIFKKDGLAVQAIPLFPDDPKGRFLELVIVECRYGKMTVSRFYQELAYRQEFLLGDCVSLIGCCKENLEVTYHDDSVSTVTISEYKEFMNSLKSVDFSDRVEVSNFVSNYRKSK
PfHsp90 yeast 2 – growth inhibition of yeast expressing Plasmodium Hsp90. S. cerevisiae expressing PfHsp90, BacTiter-Glo ATP, 48 h; yeast lacking PDR1 and PDR3 efflux regulators. inhibition, % at 9.4 µM. 310,000 compounds, 0.32% hits. AID 504621;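 active means every replicate shows inhibition above about 80%, whatever the replicate mean, limit read from the data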;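 further: 0% = DMSO neutral controls and 100% = 20 µM radicicol positive controls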
Env fusion inh – inhibitors of HIV Env-mediated cell fusion; 360,000 compounds, 1.1% hits; AID 651610; inhibition, % at 12.3 µM; HeLa-JRFL Env/CEM21 cell fusion, luciferase;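 active means mean replicate inhibition score of at least 50 and every replicate individually at or above 50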;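 further: 0% = plate neutral controls and 100% = maraviroc near 300 nM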
N-glyco inh – blocks N-linked glycosylation in D54 reporter cells; D54 ERlucT glycosylation luciferase reporter, 24 h; percent of 100 nM tunicamycin response; reporter increase, % at 12.5 µM; 360,000 compounds, 0.23% hits;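 active means mean luciferase reporter signal, scaled so untreated is 0 and the glycosylation-blocking control 100, at or above a set limit in every replicate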;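 further: luciferase carries N-glycosylation sites so blocking glycosylation raises the light; 0% = median of neutral control wells and 100% = median of 100 nM tunicamycin wells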
PAX8 inh HTS – PAX8 transcriptional activity inhibition; 360,000 compounds, 1.2% hits; RMG-I TPO-luciferase reporter, SteadyGlo, 24 h; inhibition, % at 12.6 µM;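 active means mean replicate inhibition at least 60% with every replicate also reaching 60%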;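 further: luciferase light reporting Pax8 driven TPO promoter activity; plate controls were median of neutral control wells for no effect and mitoxantrone controls for full effect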
Arr AP2 block – human beta-arrestin and AP2 interaction inhibition; FITC-arrestin peptide / GST-AP2 beads, flow cytometry; AP2 beta2 appendage carries R879A mutation; inhibition, % at 10 µM; 340,000 compounds, 0.31% hits;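 active means inhibition above a set limit, near 3 SD of compounds lacking own fluorescence, cut at about 54% in these data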;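 further: plate controls were DMSO wells for no effect and 5 µM unlabelled arrestin peptide for full effect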
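system = GST-tagged AP2 beta2-adaptin appendage (R879A) on 4 µm glutathione beads | reagent = FITC-labelled arrestin peptide probe, 50 nM final | schedule = compound with beads 12 min RT, then probe 1 h RT | signal = HyperCyt-sampled flow cytometry, FL1 channel, ex 488/em 535 nm | read-out = percent response from loss of bead-bound FITC fluorescence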
Active calls of the source: *; ? = inconclusive; nt = no result shown; + = active, no number; ! = not active in a repeat; [ ] = remark or other dose.

SMILES	Rtt109 Vps75	PfHsp90 yeast 2	Env fusion inh	N-glyco inh	PAX8 inh HTS	Arr AP2 block
Cc1ccc(S(=O)(=O)N2CCCCC2CCNC(=O)C(=O)NCc2ccncc2)cc1 (stereo not drawn)	nt	-9	2	-1	76*	5
c1ccc(CNc2nc(NCCc3ccncc3)c3sccc3n2)cc1	nt	nt	26	17	70*	nt
COc1cc(C#Cc2c(-c3cncn3C)n(C)c3ccc(-c4ccc(OC)nc4)cc23)cc(OC)c1	2	+	0	-9	14	15
COc1ccc(CN(C)C[C@@H]2Oc3c(NS(=O)(=O)c4ccc(Cl)cc4)cccc3C(=O)N([C@@H](C)CO)C[C@H]2C)cc1	nt	nt	nt	nt	14	nt
COc1ccc(S(=O)(=O)/N=C2/NC(=O)/C(=C\c3ccco3)S2)cc1	20	-20	8	0	3	-15
C[C@H]1CCCCO[C@@H](CN(C)Cc2ccncc2)[C@@H](C)CN([C@@H](C)CO)C(=O)c2cc(NC(=O)Nc3ccccc3)ccc2O1	nt	nt	58*[16.7 µM]	nt	9	nt
C[C@H](CO)N1C[C@H](C)[C@@H](CN(C)Cc2ccc(C(F)(F)F)cc2)Oc2ccc(NS(=O)(=O)c3ccc(F)cc3)cc2CC1=O	nt	nt	42[16.7 µM]	nt	83*	nt
CC(C)(C)n1nnnc1C(c1ccccn1)N(Cc1ccccc1)Cc1ccc(Cl)cc1 (stereo not drawn)	-5	12	127*	-9	20	-1
C[C@@H]1CCCCO[C@H](CN(C)Cc2ccc(Cl)c(Cl)c2)[C@@H](C)CN([C@H](C)CO)C(=O)c2cc(NC(=O)CCC(F)(F)F)ccc2O1	nt	nt	8[16.7 µM]	nt	4	nt
COc1ccccc1CNC(=O)C[C@H]1C[C@H]2c3cc(NS(C)(=O)=O)ccc3O[C@H]2[C@@H](CO)O1	nt	nt	6[16.7 µM]	nt	8	nt
CCOC(=O)N1CCN(C(=O)c2cc3c(=O)n(C)c4ccccc4c3n2C)CC1	-13	-3	66*	-2	19	-3
Cc1cccc(N2C(=O)C(Cl)=C(N3CCOCC3)C2=O)c1	113*	10	-3	1	2	17
CCOC(=O)c1c(C)[nH]c(C)c1C(=O)COC(=O)[C@@H](NC(=O)c1ccccc1OCC)C(C)C	1	27	102*	0	nt	5
FC(F)(F)COc1nc(OCC(F)(F)F)nc(N2CCN(c3ccccc3)CC2)n1	-6	22	nt	-5	nt	0
O=C(CNc1cccc2ccccc12)N/N=C/c1ccc[nH]1	18	14	-7	2	1	-5
C[C@@H]1CCCCO[C@H](CN(C)S(=O)(=O)c2cccs2)[C@H](C)CN([C@@H](C)CO)C(=O)c2cc(NC(=O)CCC(F)(F)F)ccc2O1	nt	nt	0[16.7 µM]	nt	110*	nt
COc1ccc(CCNc2c3ccccc3nc3ccccc23)cc1OC	-18	-7	26	84*	-66	9
C=C[C@@H]1c2cc(C)ccc2N(S(=O)(=O)c2ccc(C)cc2)[C@H](c2ccccc2)C1(C#N)C#N	-5	-7	28	-10	31	4
C[C@@H]1CCCCO[C@@H](CN(C)C(=O)Nc2ccc(C(F)(F)F)cc2)[C@H](C)CN([C@H](C)CO)C(=O)c2cc(NC(=O)Nc3ccccc3)ccc2O1	nt	nt	43[16.7 µM]	nt	63*	nt
CCCCCCc1cc2cc(S(=O)(=O)c3ccc(Cl)cc3)c(=O)oc2cc1O	-4	102*	-6	-1	5	4
C[C@@H]1CN([C@@H](C)CO)C(=O)c2cc(NS(=O)(=O)c3ccc(F)cc3)ccc2O[C@@H]1CN(C)Cc1ccc(C(F)(F)F)cc1	nt	nt	-40[16.7 µM]	nt	107*	nt
Fc1ccc(-c2ccc(C3[C@@H]4CN(Cc5ccccc5)C[C@H]3N4)cc2)cc1 (stereo partly drawn)	nt	nt	nt	nt	74*!	nt
Cc1cccc(NC(=O)CC23CC4CC(C2)CC(n2nnc(C)n2)(C4)C3)c1	4	13	nt	0	111*	-1
Fc1ccc(CNC(=S)Nc2cccc(C(F)(F)F)c2)cc1	16	-8	nt	-3	-17	13
CCC1=NN2C(=N)/C(=C\c3cccn3-c3c(C)cccc3C)C(=O)N=C2S1	nt	-66	1	0	10	0
SMILES	Rtt109 Vps75	PfHsp90 yeast 2	Env fusion inh	N-glyco inh	PAX8 inh HTS	Arr AP2 block
CCC(=O)N1CCN(c2ccccc2NC(=O)c2ccc([N+](=O)[O-])o2)CC1	2	-34	3	0	33	2
O=C(Nc1ccc(Cl)cc1)/C(=C/c1cccc(O)c1)c1nc2ccccc2s1	-5	13	-183	-15	98*	nt
CC(C)C(=O)NC(c1ccco1)c1ccc2cccnc2c1O (stereo not drawn)	-5	10	nt	-11	nt	1
c1ccc(Cc2nnc(Sc3ccccc3)c3ccccc23)cc1	6	nt	nt	36*	nt	-1
CN(C)c1ccc(C(C[N+](=O)[O-])c2c(N)n(C)c(=O)n(C)c2=O)c(F)c1C#N (stereo not drawn)	12	3	11	28*	19	25
COc1ccc(N(C(=O)c2ccncc2)S(=O)(=O)c2ccc(OC)c(OC)c2)cc1	-1	10	-123	-1	-4	-3
Cc1ccc(S(=O)(=O)Nc2ccc3c(c2)C(=O)N([C@H](C)CO)C[C@H](C)[C@@H](CN(C)C(=O)Nc2c(C)noc2C)OCCCC[C@@H](C)O3)cc1	nt	nt	-3[16.7 µM]	nt	2	nt
C[C@@H]1CN([C@H](C)CO)C(=O)Cc2cc(NC(=O)CCCN(C)C)ccc2O[C@@H]1CN(C)S(=O)(=O)c1ccccc1	nt	nt	nt	nt	-6	nt
Cc1cc(N2CCCC2=O)cc(C)c1S(=O)(=O)NCCOc1ccc(C(C)(C)C)cc1	4	4	85*	-6	30	-4
CCOC(=O)C1=C(C)NC(C)=C(C(=O)OCC)C1C(=O)OCC(=O)NCCc1ccc(S(N)(=O)=O)cc1	53*	nt	8	3	7	3
Cc1cc(C)c2c(=O)n3c(nc2c1)C(Cc1ccc(O)cc1)NC(=O)c1cc2ccccc2cc1-3 (stereo not drawn)	nt	nt	-124	3	72*	nt
COc1cc(NS(=O)(=O)c2ccc(NC(=S)NC(=O)c3ccc(F)cc3)cc2)nc(OC)n1	3	28	8	-1	7	-6
Cc1ccc(CN2CC(=O)N3[C@H]4c5ccccc5OC[C@@H]4[C@H](c4ccccc4)[C@]3(C)C2=O)cc1	11	nt	?	-3	8	10
COC(=O)[C@]1(Cc2ccccc2)N[C@H](CN(C)S(=O)(=O)c2ccc(C(F)(F)F)cc2)[C@@H]2C(=O)N(Cc3ccccc3)C(=O)[C@@H]21	2	-5	69*	-8	28	2
Cc1onc(-c2ccccc2)c1C(=O)OCCOc1cccc(Cl)c1	1	1	75*	12	27	5
CC(C)NC(=O)Nc1ccc2c(c1)C(=O)N([C@@H](C)CO)C[C@@H](C)[C@@H](CN(C)C(=O)CCC(F)(F)F)OCCCC[C@H](C)O2	nt	nt	-17[16.7 µM]	nt	-7	nt
C=COC(=O)NC1CCc2cc(OC)c(OC)c(OC)c2-c2ccc(SC)c(=O)cc21 (stereo not drawn)	4	0	-384	12	65*	34
C[C@@H]1CN([C@@H](C)CO)C(=O)c2cc(C#CC3(O)CCCC3)cnc2O[C@H]1CN(C)C(=O)CC1CC1	nt	nt	9[16.7 µM]	nt	nt	nt
